MrgX1 antag: antagonists of human MrgX1 receptor, primary screen, HEK293 cells, Fluo-4 calcium flux | Mas-related G-protein coupled receptor member X1 (Homo sapiens), Q96LB2 | hit rate 1.3% among 310,000 | BAM8-22 antagonism; hits give low values | B-score at 10 µM;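 active = calcium-response B-score plate-corrected more than 3 library SD below zero, starting fluorescence within 5 deviations, no agonist response on first addition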;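 note: peak minus trough fluorescence over baseline after final BAM8-22 challenge near maximal dose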
Target sequence (Q96LB2 whole entry, looked up): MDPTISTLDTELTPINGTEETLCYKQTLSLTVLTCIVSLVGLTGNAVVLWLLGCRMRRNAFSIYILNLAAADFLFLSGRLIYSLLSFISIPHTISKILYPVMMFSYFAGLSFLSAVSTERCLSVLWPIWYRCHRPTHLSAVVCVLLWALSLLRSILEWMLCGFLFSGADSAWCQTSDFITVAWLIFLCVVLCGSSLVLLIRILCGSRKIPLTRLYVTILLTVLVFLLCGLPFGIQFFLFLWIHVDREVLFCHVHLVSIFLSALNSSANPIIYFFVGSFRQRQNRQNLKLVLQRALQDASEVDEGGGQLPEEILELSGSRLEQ
MrgX1 ag: agonists of human MrgX1 receptor, primary screen, HEK293 cells, Fluo-4 calcium flux; Fluo-4 calcium fluorescence, agonist mode; hits give high values; B-score at 10 µM; hit rate 0.44% among 310,000; Mas-related G-protein coupled receptor member X1 (Homo sapiens), Q96LB2; AID 588627, 2011;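 active = calcium response B-score plate-corrected fluorescence ratio at least 3 library SD, with starting fluorescence B-score inside 5 SD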
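Test system: Stable human MrgX1 HEK293 cell line | Schedule: Overnight plating before 1 h dye loading | Read-out basis: Baseline-normalised fluorescence change ratio, B-scored | Detection: Kinetic calcium dye fluorescence, Fluo-4 NW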
RGS4 inh: RGS4 inhibitors, primary screen, cell-based, HEK293 M3R inducible RGS4, calcium flux; hit rate 0.45% among 310,000; Fluo-4 calcium flux; hits give high values; triggered by carbachol at its EC20; B-score at 10 µM; AID 463165, 2010; Regulator of G-protein signaling 4 (Homo sapiens), P49798;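 active = B-score, a plate-corrected calcium signal, over three deviations above library mean, with baseline fluorescence within five deviations of library mean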;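 note: RGS4 expression induced by doxycycline in cells with stable M3 receptor; B-score is computed from the integrated fluorescence ratio over baseline after carbachol; higher B-score means a larger calcium signal and so more RGS4 inhibition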
Target sequence (P49798 whole entry, looked up): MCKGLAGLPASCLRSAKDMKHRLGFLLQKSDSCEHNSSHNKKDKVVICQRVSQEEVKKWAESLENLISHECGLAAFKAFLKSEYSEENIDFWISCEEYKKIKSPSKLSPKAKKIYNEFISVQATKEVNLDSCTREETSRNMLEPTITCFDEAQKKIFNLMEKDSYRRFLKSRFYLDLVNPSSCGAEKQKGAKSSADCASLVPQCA
MrgX1 allo act: positive allosteric modulators of MrgX1, primary screen, HEK293 cells, Fluo-4 calcium flux; FDSS; hits give high values; B-score at 10 µM; hit rate 0.63% among 310,000; AID 588675, 2011;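 active = plate-corrected calcium response at least 3 library SD above typical, normal starting fluorescence, not activating the receptor alone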;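 note: compound read alongside a low EC10 to EC30 dose of BAM8-22 agonist; peak minus trough fluorescence over baseline measured at the second addition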
RGS4 pot: RGS4 potentiators or activators, primary screen, cell-based, HEK293 M3R inducible RGS4, calcium flux | carbachol calcium flux Fluo4; hits give low values | B-score at 10 µM | hit rate 0.92% among 310,000;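 active = B-score of the integrated calcium signal more than 4 SD below the library mean, with starting fluorescence not abnormally high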;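 note: negative B-score means reduced calcium response which marks RGS4 activation or potentiation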
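test system = M3R-expressing HEK293 line, RGS4 induced by doxycycline | probe or stimulus = carbachol at ECmax as muscarinic agonist stimulus | timing = dye loading 30 min 37 °C, buffer rest 30 min RT | signal = calcium dye Fluo4 fluorescence | evaluation = B score from integrated fluorescence ratio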
MrgX1 ag reconf: MrgX1 receptor agonists, duplicate retest, confirmation, HEK293 cells, Fluo-4 calcium flux | shares compounds with MrgX1 ag | Fluo-4 calcium fluorescence, FDSS | hit rate 78% among 600 | activation, % at 10 µM;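 active = calcium signal rise, corrected for plate position, at least 3 library SD high, with starting brightness within 5 such deviations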
HEK293 Ca flux: nonspecific calcium signal in parental HEK293, confirmation, counter-screen for MrgX1 antagonist project, parental HEK293 cells, Fluo-4 calcium flux; Fluo-4 calcium fluorescence, FDSS; fluorescence ratio F(max-min)/F0 at 10 µM; hit rate 2% among 4,000; shares compounds with MrgX1 antag; AID 624111, 2012;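 active = duplicate-averaged calcium fluorescence ratio at least three times the standard deviation of buffer wells, a nonspecific response in parental cells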
HEK293 Ca counter: calcium response in parental HEK293 cells, primary screen, counter-screen for MrgX1 allosteric activator project, cell-based, Fluo-4 calcium flux, duplicate | hit rate 0.4% among 4,000 | Fluo-4 fluorescence ratio; hits give high values | fluorescence ratio F(max-min)/F0 at 10 µM | shares compounds with MrgX1 antag;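 active = calcium fluorescence ratio, averaged over duplicates, at least 3 SD of the buffer-well ratio, meaning a nonspecific response in receptor-free cells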;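 note: untransfected parental HEK293 lacking MrgX1 used as counterscreen for MrgX1 allosteric activators; fluorescence change taken during the second addition on a kinetic imager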
HEK293 Ca cntr2: calcium response in parental HEK293 cells, primary screen, counter-screen for MrgX1 agonist project, cell-based, Fluo-4 calcium flux, duplicate, agonist mode | shares compounds with MrgX1 antag | Fluo-4 calcium fluorescence (FDSS); hits give high values | fluorescence ratio F(max-min)/F0 at 10 µM | hit rate 8.7% among 4,000 | AID 624115, 2012;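 active = calcium fluorescence ratio at least three times the spread of buffer wells, meaning a non-specific response in parental cells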
* hit, by the source's call. Most compounds without a hit are left out; they make up all but 3.5% or so of the library.

Results for Cc1cccc(C(=O)NNC(=S)NC(=O)c2cccs2)c1 ?
MrgX1 antag: inactive; MrgX1 ag: 137*; RGS4 inh: inactive; MrgX1 allo act: inactive; RGS4 pot: -7.1*; MrgX1 ag reconf: 647%*; HEK293 Ca flux: inactive; HEK293 Ca counter: inactive; HEK293 Ca cntr2: 122*

What do the screens show for `COc1ccc(N=C(N)SCc2ccccn2)cc1`?
MrgX1 antag: inactive; MrgX1 ag: 87*; RGS4 inh: inactive; MrgX1 allo act: inactive; RGS4 pot: inactive; MrgX1 ag reconf: 341%*; HEK293 Ca flux: inactive; HEK293 Ca counter: inactive; HEK293 Ca cntr2: 92*

Results for O=C(N/N=C/c1ccc(-c2ccccc2[N+](=O)[O-])o1)[C@H]1C[C@@H]1c1ccccc1 ?
MrgX1 antag: inactive; MrgX1 ag: inactive; RGS4 inh: inactive; MrgX1 allo act: inactive; RGS4 pot: inactive

How did Cc1onc(-c2c(F)cccc2Cl)c1C(=O)N1CCc2ccccc2C1 do in these assays?
MrgX1 antag: inactive; MrgX1 ag: inactive; RGS4 inh: inactive; MrgX1 allo act: inactive; RGS4 pot: inactive

What do the screens show for `COc1ccc(-c2cc(=O)oc3c(C)c(O)ccc23)cc1`?
MrgX1 antag: inactive; MrgX1 ag: inactive; RGS4 inh: inactive; MrgX1 allo act: inactive; RGS4 pot: inactive

How did Cc1[nH]n(-c2ccccc2)c(=O)c1C(=O)c1ccc(Cl)cc1 do in these assays?
MrgX1 antag: inactive; MrgX1 ag: 37*; RGS4 inh: inactive; MrgX1 allo act: inactive; RGS4 pot: inactive; MrgX1 ag reconf: 116%*; HEK293 Ca flux: inactive; HEK293 Ca counter: inactive; HEK293 Ca cntr2: inactive

Results for N#CCCN(Cc1ccccc1)C(=O)Nc1ccccc1 ?
MrgX1 antag: inactive; MrgX1 ag: inactive; RGS4 inh: inactive; MrgX1 allo act: inactive; RGS4 pot: inactive

What do the screens show for `CCOc1ccc(C(NC(=O)CC)c2c(O)ccc3ccccc23)cc1` (stereo unspecified)?
MrgX1 antag: inactive; MrgX1 ag: inactive; RGS4 inh: inactive; MrgX1 allo act: inactive; RGS4 pot: inactive

How did c1ccc(Sc2nc(N3CCCCC3)nc(N3CCCCC3)n2)nc1 do in these assays?
MrgX1 antag: inactive; MrgX1 ag: 35*; RGS4 inh: inactive; MrgX1 allo act: inactive; RGS4 pot: inactive; MrgX1 ag reconf: 211%*; HEK293 Ca flux: inactive; HEK293 Ca counter: inactive; HEK293 Ca cntr2: 59*

What do the screens show for `Cc1c(C)c(C)c(S(=O)(=O)N2CCNCC2)c(C)c1C`?
MrgX1 antag: inactive; MrgX1 ag: inactive; RGS4 inh: inactive; MrgX1 allo act: inactive; RGS4 pot: inactive

How did CCOc1cc(/C=C/C(=O)c2ccc(OC)c(CN3CCOCC3)c2)cc(Br)c1O do in these assays?
MrgX1 antag: inactive; MrgX1 ag: 143*; RGS4 inh: inactive; MrgX1 allo act: inactive; RGS4 pot: inactive; MrgX1 ag reconf: 675%*; HEK293 Ca flux: inactive; HEK293 Ca counter: inactive; HEK293 Ca cntr2: 131*

Results for CC(C)(C)c1nnc(NC(=O)c2cc(-c3ccccc3)nc3ccccc23)s1 ?
MrgX1 antag: inactive; MrgX1 ag: inactive; RGS4 inh: inactive; MrgX1 allo act: inactive; RGS4 pot: inactive

How did Cc1ccc(-n2nc(C)c3c2OC(N)=C(C#N)C3c2ccncc2)cc1 (stereo unspecified) do in these assays?
MrgX1 antag: inactive; MrgX1 ag: inactive; RGS4 inh: inactive; MrgX1 allo act: inactive; RGS4 pot: inactive

What do the screens show for `O=C(CNC(=O)c1ccccc1)N=Nc1c(O)[nH]c2ccc(Br)cc12`?
MrgX1 antag: inactive; MrgX1 ag: inactive; RGS4 inh: inactive; MrgX1 allo act: inactive; RGS4 pot: inactive

Results for CSCCC(NC(=O)c1ccco1)C(=O)OC(C)C(=O)NC(=O)NC1CCCCC1 (stereo unspecified) ?
MrgX1 antag: inactive; MrgX1 ag: 92*; RGS4 inh: inactive; MrgX1 allo act: inactive; RGS4 pot: inactive; MrgX1 ag reconf: 397%*; HEK293 Ca flux: inactive; HEK293 Ca counter: inactive; HEK293 Ca cntr2: 86*

How did COc1ccc(OCCn2c(N)nc3ccccc32)cc1 do in these assays?
MrgX1 antag: inactive; MrgX1 ag: 30*; RGS4 inh: inactive; MrgX1 allo act: inactive; RGS4 pot: inactive; MrgX1 ag reconf: 153%*; HEK293 Ca flux: inactive; HEK293 Ca counter: inactive; HEK293 Ca cntr2: inactive

Results for O=C1CCC[C@@H]2Cc3[nH]c4c(Cl)ccc(Cl)c4c3[C@@H]3CCN1[C@H]23 ?
MrgX1 antag: inactive; MrgX1 ag: inactive; RGS4 inh: inactive; MrgX1 allo act: inactive; RGS4 pot: inactive

How did O=C(Nc1ccc2c(c1)OCO2)Nc1ccc2c(c1)OCO2 do in these assays?
MrgX1 antag: inactive; MrgX1 ag: inactive; RGS4 inh: inactive; MrgX1 allo act: inactive; RGS4 pot: inactive

What do the screens show for `NCCC(=O)N1c2ccccc2Sc2ccc(Cl)cc21`?
MrgX1 antag: inactive; MrgX1 ag: 79*; RGS4 inh: inactive; MrgX1 allo act: inactive; RGS4 pot: inactive; MrgX1 ag reconf: 244%*; HEK293 Ca flux: inactive; HEK293 Ca counter: inactive; HEK293 Ca cntr2: inactive

How did CC(=O)c1ccccc1NC(=O)CSc1nnc(Cc2csc(C)n2)o1 do in these assays?
MrgX1 antag: inactive; MrgX1 ag: inactive; RGS4 inh: inactive; MrgX1 allo act: inactive; RGS4 pot: inactive

What do the screens show for `CCOC(=O)c1ccc(NC(=S)NCCc2ccc(OC)c(OC)c2)cc1`?
MrgX1 antag: inactive; MrgX1 ag: 36*; RGS4 inh: inactive; MrgX1 allo act: inactive; RGS4 pot: inactive; MrgX1 ag reconf: inactive; HEK293 Ca flux: inactive; HEK293 Ca counter: inactive; HEK293 Ca cntr2: inactive

How did Cn1c(=O)c(C(=O)NNC(=O)c2ccccc2F)c(O)c2ccccc21 do in these assays?
MrgX1 antag: inactive; MrgX1 ag: 65*; RGS4 inh: inactive; MrgX1 allo act: inactive; RGS4 pot: inactive; MrgX1 ag reconf: 405%*; HEK293 Ca flux: inactive; HEK293 Ca counter: inactive; HEK293 Ca cntr2: 71*

Screens: PubChem, Johns Hopkins Ion Channel Center
